This note sets out measurements from ChEMBL document CHEMBL4715691, “Synthesis of Triphenylethylene Bisphenols as Aromatase Inhibitors That Also Modulate Estrogen Receptors” (J Med Chem, 2016).

The target in assay [1] is Estrogen receptor beta (Homo sapiens) (UniProt Q92731). Nature of the assay: Displacement of ES2 from recombinant human ER-beta at 100 uM incubated for 2 hrs by fluorescence based assay relative to control. An outline of the steps: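 Fluorescence polarization competition: test compound at 100 μM, 9 nM ES2 with 20 nM recombinant human ER-β in ES2 screening buffer (100 mM potassium phosphate, 100 µg/mL BGG, 0.02% NaN₃). Incubated 2 h protected from light, ex/em 485/530. Percent of remaining polarization versus vehicle control. Means of at least three experiments.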
Chain of Estrogen receptor beta (Homo sapiens) (Q92731 whole entry): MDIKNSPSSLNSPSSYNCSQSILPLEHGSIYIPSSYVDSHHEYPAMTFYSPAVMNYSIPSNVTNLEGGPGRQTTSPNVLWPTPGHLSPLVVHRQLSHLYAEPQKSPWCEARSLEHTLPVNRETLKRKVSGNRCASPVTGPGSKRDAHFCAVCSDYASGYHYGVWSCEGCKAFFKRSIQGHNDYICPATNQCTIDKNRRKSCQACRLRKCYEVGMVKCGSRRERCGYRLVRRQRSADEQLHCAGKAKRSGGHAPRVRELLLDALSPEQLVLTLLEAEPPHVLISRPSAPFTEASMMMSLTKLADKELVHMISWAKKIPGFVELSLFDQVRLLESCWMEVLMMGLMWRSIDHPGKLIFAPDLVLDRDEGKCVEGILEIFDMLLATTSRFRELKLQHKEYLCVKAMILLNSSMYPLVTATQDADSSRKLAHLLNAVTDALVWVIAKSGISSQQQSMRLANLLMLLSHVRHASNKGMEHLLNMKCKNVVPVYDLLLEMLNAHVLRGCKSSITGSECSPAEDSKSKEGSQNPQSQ

Assay [2] addresses T1, Estrogen receptor (Homo sapiens) (UniProt P03372).
T1 sequence (whole entry): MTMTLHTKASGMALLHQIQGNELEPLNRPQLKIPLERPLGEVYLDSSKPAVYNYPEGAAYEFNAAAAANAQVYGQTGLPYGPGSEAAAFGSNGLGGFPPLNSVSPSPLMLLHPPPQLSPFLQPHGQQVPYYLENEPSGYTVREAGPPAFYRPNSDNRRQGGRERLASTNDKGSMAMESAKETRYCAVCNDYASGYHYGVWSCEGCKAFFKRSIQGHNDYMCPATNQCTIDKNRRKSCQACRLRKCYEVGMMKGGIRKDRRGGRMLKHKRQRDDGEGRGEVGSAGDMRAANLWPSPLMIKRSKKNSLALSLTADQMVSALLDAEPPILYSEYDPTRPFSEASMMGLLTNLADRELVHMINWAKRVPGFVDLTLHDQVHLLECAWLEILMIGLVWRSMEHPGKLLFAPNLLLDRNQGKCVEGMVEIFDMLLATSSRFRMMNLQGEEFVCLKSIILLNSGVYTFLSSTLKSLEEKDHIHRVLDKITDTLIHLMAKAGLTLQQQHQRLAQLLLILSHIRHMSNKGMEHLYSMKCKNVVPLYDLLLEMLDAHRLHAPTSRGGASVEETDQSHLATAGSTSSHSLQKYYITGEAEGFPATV
Nature of the assay: Displacement of ES2 from recombinant human ER-alpha at 100 uM incubated for 2 hrs by fluorescence based assay relative to control. Put shortly:
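Fluorescence polarization competition: test compound at 100 μM, 9 nM ES2 with 30 nM recombinant human ER-α in ES2 screening buffer (100 mM potassium phosphate, 100 µg/mL BGG, 0.02% NaN₃). Incubated 2 h protected from light, ex/em 485/530. Percent of remaining polarization versus vehicle control. Means of at least three experiments.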

In assay [3] the test system is MCF7. Nature of the assay: Antagonist activity at estrogen receptor in human MCF7 cells assessed as E2-induced progesterone receptor mRNA expression level at 1 uM incubated for 24 hrs by real time PCR analysis (reference value: 100%). The arrangement: scale not given: the % may be the effect or the level left. The following applies: filed as antagonist. In kind it is cell-based. Put shortly: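 ER-positive MCF-7 cells grown in MEM with 10% FBS, 37 °C, 5% CO2, then preconditioned 72 h in charcoal-stripped FBS. […] RNA extracted after genomic DNA removal; PGR mRNA quantified by real-time PCR from threshold cycle, 40 cycles.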

For assay [4], the system named is MCF7. Nature of the assay: Selective estrogen receptor modulator activity in human MCF7 cells assessed as E2-induced progesterone receptor mRNA expression level at 1 uM incubated for 24 hrs by real time PCR analysis (reference value: 100%). In kind it is cell-based. The following applies: filed as modulator. An outline of the steps:
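MCF-7 cells grown in MEM with 10% FBS, then held 72 h in charcoal-stripped FBS. […] Genomic DNA removed, RNA extracted, PGR mRNA measured by real-time PCR (40 cycles) from Ct values.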
(Quantitative PCR measures a nucleic acid by following its amplification.)

Molecules are shown by their SMILES.

What is called inhibition is how much of the control response was suppressed.

As to `Oc1ccc(C(=C(Cn2cncn2)c2ccccc2)c2ccc(O)cc2)cc1`, the inhibition in assay [1] stood at 33%; in assay [2], 12%.
Turning to `CC/C(=C(\c1ccc(O)cc1)c1ccc(OCCN(C)C)cc1)c1ccccc1`, in the assay with MCF7 [3], the Activity worked out at 10%.
As to `N#CCC(=C(c1ccc(O)cc1)c1ccc(O)cc1)c1ccccc1`, the inhibition stood at 49% in assay [1] (filed as modulator) and 56% in assay [2] (filed as modulator).
As for `Oc1ccc(C(=C(Cn2ccnc2)c2ccc(O)c(F)c2)c2ccc(O)cc2)cc1`, the inhibition in assay [1] (filed as modulator) and in assay [2] (filed as modulator) was above 90% in each case. The Activity in the assay on MCF7 [4] was 26%.
Regarding `N#CCC(=C(c1ccc(O)cc1)c1ccc(O)cc1)c1ccc(O)c(F)c1`, the inhibition in assay [1] and in assay [2] was 0% throughout.
Regarding `N#CCC(=C(c1ccc(O)cc1)c1ccc(O)cc1)c1ccc(N)cc1`, the inhibition in assay [1] and in assay [2] was 0% each time.
As to `Nc1ccc(C(Cn2cncn2)=C(c2ccc(O)cc2)c2ccc(O)cc2)cc1`, the figures for the inhibition in assay [1] and in assay [2] were 2% and 0%, respectively.
Take `CCC(=C(c1ccc(O)cc1)c1ccc(O)cc1)c1ccccc1`: the inhibition is above 90% in assay [1] (filed as modulator) and 80% in assay [2] (filed as modulator).
In the case of `Oc1ccc(C(Cn2cnnc2)=C(c2ccc(O)cc2)c2ccc(O)cc2)cc1`, the inhibition in assay [1] (filed as modulator) and in assay [2] (filed as modulator) was above 90% in each case.
As to `CCC(=C(c1ccc(O)cc1)c1ccc(OCCN)cc1)c1ccccc1`, the Activity with MCF7 [3] was found to be 33%.
As for `Oc1ccc(C(=C(Cn2ccnc2)c2ccccc2)c2ccc(O)cc2)cc1`, the inhibition in assay [1] (filed as modulator) and in assay [2] (filed as modulator) was above 90% in each case. The Activity in the assay with MCF7 [4] came to 26%.
As for `Oc1ccc(C(Cn2cncn2)=C(c2ccc(O)cc2)c2ccc(O)cc2)cc1`, the figures for the inhibition in assay [1] (filed as modulator) and in assay [2] (filed as modulator) were 40% and 45%, respectively.
As for `Oc1ccc(C(=C(Cn2cncn2)c2ccc(O)c(F)c2)c2ccc(O)cc2)cc1`, the values for the inhibition in assay [1] and in assay [2] were 0% and 2%, respectively.
`Oc1ccc(C(=C(Cn2ccnc2)c2cccc(O)c2)c2ccc(O)cc2)cc1`: the inhibition in assay [1] came to 29%; in assay [2], 0%.
For `Nc1ccc(C(Cn2cnnc2)=C(c2ccc(O)cc2)c2ccc(O)cc2)cc1` the same measures were 36% and 13%.
For the compound `Nc1cccc(C(Cn2ccnc2)=C(c2ccc(O)cc2)c2ccc(O)cc2)c1`, the inhibition in assay [1] (filed as modulator) worked out at 71%; in assay [2] (filed as modulator), 60%.
Regarding `Oc1ccc(C(=C(Cn2cnnc2)c2ccc(O)c(F)c2)c2ccc(O)cc2)cc1`, the inhibition in assay [1] and in assay [2] was 0% in each case.
For the compound `Nc1ccc(C(Cn2ccnc2)=C(c2ccc(O)cc2)c2ccc(O)cc2)cc1`, the inhibition in assay [1] (filed as modulator) and in assay [2] (filed as modulator) was above 90% throughout. Also, in the assay with MCF7 [4], the Activity is 26%.
In the case of `N#CCC(=C(c1ccc(O)cc1)c1ccc(O)cc1)c1ccc(O)cc1`, the inhibition is 3% in assay [1] and 0% in assay [2].
Regarding `Oc1ccc(C(Cn2ccnc2)=C(c2ccc(O)cc2)c2ccc(O)cc2)cc1`, the inhibition in assay [1] (filed as modulator) and in assay [2] (filed as modulator) was above 90% each time. The Activity in the assay with MCF7 [4] was determined as 26%.
